Article PMC7317421 (Clinical Pharmacology in Drug Development, 2020)
Like-named read-outs stand apart in the source and are kept apart here.

Experiments:
[1] = type: in vivo, human; conditions: for Median Tmax (range) / Cmax / t½: 100 mg single oral dose, Part 3; for Cmax: arithmetic mean (SD); for t½: mean ± SD
[2] = Fasting and postprandial serum triglycerides and fasting lipids; type: in vivo, human
How it was run: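 Part 2, randomized 4:1 to drug or placebo with food, once daily or every 12 hours on days 1‑14. Fasting lipids were sampled after overnight fasts over 16 days. Total cholesterol, direct LDL and HDL were run on an automated chemistry analyzer. Postprandial triglycerides: 12 serial samples over 24 h on days 0 and 12. AUEC by trapezoid rule, averaged as AUEC24/24 when first, last and ≥75% of samples were available. Baseline was the mean of 0‑h values on days 0‑1.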

[3] = monkeys; cited from earlier work
[4] = Safety and tolerability: adverse events, vital signs, ECG; type: in vivo, human
How it was run: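 Observed and self‑reported AEs, clinically significant physical‑exam changes and abnormal laboratory results were recorded. Vital signs and 12‑lead ECGs were monitored throughout. In Part 2, AEs were tallied separately for drug alone (days 1‑13) and for the periods with fructose/D2O. The safety set was everyone receiving ≥1 dose of study drug or fructose/D2O. Data were reviewed on an ongoing basis and summarized descriptively.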

[5] = Platelet count and mean platelet volume; type: in vivo, human
[6] = Plasma pharmacokinetics, single ascending oral doses after overnight fast; type: in vivo, human; conditions: fasted, Part 1; for AUC0‐∞ / Cmax: arithmetic mean (SD); for t½: mean ± SD
How it was run: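 Randomized, double‑blind, placebo‑controlled interleaving crossover in 2 cohorts of 8. Each cohort received 4 ascending single doses, ≥10 days apart, taken with water after a ≥10‑h overnight fast. Blood sampled up to 72 h postdose. Plasma was extracted by protein precipitation with a stable‑isotope internal standard and measured by LC‑MS/MS with calibration 2.00–1000 ng/mL (LLOQ 2.00 ng/mL). Noncompartmental parameters were summarized descriptively by dose.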

hepatic DNL = assay: Fructose-stimulated hepatic DNL inhibition; type: in vivo, human
How it was run: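 Part 2, with baseline on day −6 and repeat on day 14 of dosing. On the evening/night before each challenge, subjects drank 4 doses of 70% D2O (60 mL each). Oral fructose 0.25 g/kg was then given every 30 min from 0 to 9.5 h, with dosing at 0 h. Body‑water deuterium was measured. Triglyceride‑palmitate was isolated from plasma by Folch extraction and TLC, and its methyl ester analysed by GC‑pyrolysis isotope‑ratio MS. Basal‑adjusted % newly made palmitate and AUEC10 were calculated.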

[7] = type: in vivo, human; conditions: for AUCtau / Cmax: mean (SD)
[8] = rats; cited from earlier work
[9] = humans; cited from earlier work
[10] = 100 mg single dose, high‐fat meal vs fasted
[11] = 100 mg every 12 hours, same withdrawn subject

## COc1cc(C(=O)N2CCC3(CC2)CC(=O)c2c(cnn2C(C)C)C3)cc(-c2ccc(C(=O)O)cc2)n1 [PF‐05221304]
[1]; 100 mg single dose, fasted
  Geometric mean AUC0‐∞: 79 320 ng·h/mL
[1]; 100 mg single dose, fasted, CV% 25%
  geometric mean Cmax: 7479 ng/mL
[1]; 100 mg single dose, fed
  Geometric mean AUC0‐∞: 72 360 ng·h/mL
[1]; 100 mg single dose, fed, CV% 41%
  geometric mean Cmax: 5592 ng/mL
[1]; [10]
  decrease of AUC0‐∞ with food: ~9%
  plasma Cmax reduction with food: 25%
[1]; fasted state
  Median Tmax (range): 2.5 (1.0‐3.0) h
  Cmax: 7671 (1699.8) ng/mL
  t½: 12.3 ± 2.0 h
[1]; fed state
  Median Tmax (range): 5.0 (2.0‐8.0) h
  Cmax: 5947 (1982.1) ng/mL
  t½: 13.2 ± 3.5 h
[2]; [11]
  elevated fasting serum triglyceride levels (1 subject): 2.1 fold
  elevated postprandial serum triglyceride levels (1 subject): 2.6 fold
[2]; repeated daily doses ≥40 mg/day
  fasting and postprandial serum triglyceride levels: increased
[3]
  asymmetric hepatic distribution: ≥ 100 fold
[4]; Part 1 (single doses, PF‐05221304 or placebo periods)
  subjects with AEs: 5 subjects
[4]; Part 3 (100 mg single dose fed/fasted)
  subjects with AEs: 3 subjects
[4]; all parts
  vital signs or cardiac conduction intervals (12‐lead ECG): no clinically significant changes
[4]; single 1‐240 mg, repeated 2‐200 mg daily
  tolerability: well tolerated at all doses
[4]; up to 240 mg single, 200 mg/day repeated
  maximum tolerated dose: not identified
[5]; 100 mg every 12 hours, day 13 + 24 hours, one person
  maximum decline from day 0 in platelet count (1 subject, moderate AE): 53 000 /µL
[5]; doses ≥20 mg/day administered every 12 hours
  platelet volume: increases in platelet volume
[5]; repeated doses ≤40 mg/day
  platelet count: No change in platelet count
[5]; repeated dosing ≥60 mg/day
  platelet count: gradual decline in platelet count from day 7 onward
[5]; repeated dosing, Part 2
  lowest platelet count observed: ≥ 100 000 /µL
[5]; single doses, 1‐ to 240‐mg dose range
  platelet count: did not change
[6]; 1 mg single oral dose
  Median Tmax (range): 2.0 (1.0‐3.0) h
  AUC0‐∞: 670.5 (182.2) ng·h/mL
  Cmax: 48.3 (8.2) ng/mL
  t½: 13.6 ± 3.4 h
[6]; 3 mg single oral dose
  Median Tmax (range): 2.5 (1.1‐4.0) h
  AUC0‐∞: 2508 (476.0) ng·h/mL
  Cmax: 177.0 (46.3) ng/mL
  t½: 13.5 ± 3.5 h
[6]; 10 mg single oral dose
  Median Tmax (range): 3.0 (1.0‐5.0) h
  AUC0‐∞: 8603 (1603.8) ng·h/mL
  Cmax: 608.5 (134.0) ng/mL
  t½: 18.3 ± 2.3 h
[6]; 30 mg single oral dose
  Median Tmax (range): 2.0 (0.5‐4.0) h
  Cmax: 2008 (421.7) ng/mL
  t½: 17.6 ± 2.6 h
[6]; 100 mg single oral dose
  Median Tmax (range): 2.0 (1.0‐4.0) h
  Cmax: 7435 (1904.5) ng/mL
  t½: 16.0 ± 3.6 h
[6]; 200 mg single oral dose
  Median Tmax (range): 2.0 (0.5‐4.0) h
  t½: 15.3 ± 3.4 h
[6]; 240 mg single oral dose
  Median Tmax (range): 1.5 (1.0‐4.0) h
  t½: 15.2 ± 2.8 h
Hepatic DNL; 10 mg Q12H, day 14 vs baseline (day −6)
  Adjusted % inhibition of newly made triglyceride‐palmitate (DNL), AUEC10: 80.0%
Hepatic DNL; doses <40 mg/day
  hepatic DNL inhibition over a 10‐hour period postdose: ≤ 80%
Hepatic DNL; doses ≥40 mg/day, 14 days
  inhibition of DNL (AUEC of newly made triglyceride‐palmitate), near‐maximal: > 90%
[7]; Day 1, 1 mg every 12 hours
  Median Tmax (range): 3.0 (3.0‐5.0) h
  AUCtau: 384.5 (71.1) ng·h/mL
  Cmax: 54.4 (9.0) ng/mL
[7]; Day 1, 3 mg every 12 hours
  Median Tmax (range): 5.0 (2.0‐6.0) h
  AUCtau: 1038 (131.4) ng·h/mL
  Cmax: 142.7 (21.2) ng/mL
[7]; Day 1, 10 mg every 12 hours
  Median Tmax (range): 3.5 (1.0‐5.0) h
  AUCtau: 3811 (767.3) ng·h/mL
  Cmax: 584.6 (91.2) ng/mL
[7]; Day 1, 30 mg every 12 hours
  Median Tmax (range): 5.0 (3.0‐5.0) h
  Cmax: 1689 (256.7) ng/mL
[7]; Day 1, 40 mg once daily
  Median Tmax (range): 4.0 (2.0‐8.0) h
  Cmax: 1986 (591.8) ng/mL
[7]; Day 1, 100 mg every 12 hours
  Median Tmax (range): 3.5 (0.5‐5.0) h
  Cmax: 6831 (1388.6) ng/mL
[7]; Day 1, 100 mg once daily
  Median Tmax (range): 4.0 (2.0‐6.0) h
  Cmax: 5965 (1252.2) ng/mL
[7]; Day 7, 1 mg every 12 hours
  Median Tmax (range): 3.0 (2.0‐5.0) h
  AUCtau: 760.4 (202.4) ng·h/mL
  Cmax: 91.4 (19.3) ng/mL
[7]; Day 7, 3 mg every 12 hours
  Median Tmax (range): 5.0 (3.0‐5.1) h
  AUCtau: 2264 (484.8) ng·h/mL
  Cmax: 283.1 (49.1) ng/mL
[7]; Day 7, 10 mg every 12 hours
  Median Tmax (range): 5.0 (5.0‐6.0) h
  AUCtau: 8334 (2131.6) ng·h/mL
  Cmax: 1009 (215.9) ng/mL
[7]; Day 7, 30 mg every 12 hours
  Median Tmax (range): 5.0 (3.0‐6.0) h
  Cmax: 3229 (741.0) ng/mL
[7]; Day 7, 40 mg once daily
  Median Tmax (range): 4.0 (3.0‐6.0) h
  Cmax: 2654 (674.6) ng/mL
[7]; Day 7, 100 mg every 12 hours
  Median Tmax (range): 3.5 (3.0‐5.0) h
[7]; Day 7, 100 mg once daily
  Median Tmax (range): 4.0 (2.0‐6.0) h
  Cmax: 7894 (1117.5) ng/mL
[7]; day 7, Part 2
  excreted in urine as unchanged drug over the dosing interval (Aeτ): Less than 1%
[7]; every‐12‐hour dosing
  accumulation for AUCtau: approximately 2 fold
[7]; multiple oral doses 1‐100 mg every 12 hours and 40‐100 mg once daily with food
  median Tmax: 3 to 5 h
[7]; once‐daily dosing
  accumulation for AUCtau: approximately 1.5 fold
[7]; repeated dosing, Part 2
  steady state achieved (trough concentrations): ≤ 7 days
[8]
  asymmetric hepatic distribution: ≥ 100 fold

## Cc1nc2ccc(C(=O)N3CCC4(CC3)CC(=O)c3c(cnn3C(C)C)C4)cc2[nH]1 [PF‐05175157]
[9]
  platelet count: decreased platelet count
